Measurements: PMC9586281 (Proceedings of the National Academy of Sciences of the …, 2022)

How the values were obtained:
[1] = tested on: FOXP3:NFAT; settings: cited from earlier work
[2] = required plasmid transfection for cellular introduction; cited from earlier work
[3] = target: T1, ΔN FOXP3 (T182-P431) (Homo sapiens, UniProt Q9BZS1); assay: Fluorescence polarization analysis; format: binding; settings: FPA, 50 nM FITC-labeled peptide, 1× PBS pH 8, 1-15 min room temperature
T1 sequence (Q9BZS1 182-431): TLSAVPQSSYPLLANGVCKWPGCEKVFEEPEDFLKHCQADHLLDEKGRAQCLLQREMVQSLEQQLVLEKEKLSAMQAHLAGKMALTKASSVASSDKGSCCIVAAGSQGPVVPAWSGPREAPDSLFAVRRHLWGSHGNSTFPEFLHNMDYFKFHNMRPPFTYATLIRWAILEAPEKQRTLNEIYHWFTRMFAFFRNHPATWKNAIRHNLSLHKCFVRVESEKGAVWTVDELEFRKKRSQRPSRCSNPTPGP
Outline: (§1)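 Solution-phase fluorescence polarization using recombinant truncated FOXP3 as the binding partner. Equilibrium binding constants were determined for stapled peptides and for their native unstapled peptide controls.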

[4] = tested on: Treg cell-mediated suppression of Tcon cell proliferation; assay: Ex vivo suppression assay; format: cell-based, mice; settings: Treg cells pretreated with peptide, 72 h coculture with Tcon cells
[5] = target: T2, LZCC FOXP3 (T182-M337) (Homo sapiens, UniProt Q9BZS1); assay: Fluorescence polarization analysis; format: binding; settings: FPA, 50 nM FITC-labeled peptide, 1× PBS pH 8, 1-15 min room temperature
T2 sequence (Q9BZS1 182-336 limits assumed): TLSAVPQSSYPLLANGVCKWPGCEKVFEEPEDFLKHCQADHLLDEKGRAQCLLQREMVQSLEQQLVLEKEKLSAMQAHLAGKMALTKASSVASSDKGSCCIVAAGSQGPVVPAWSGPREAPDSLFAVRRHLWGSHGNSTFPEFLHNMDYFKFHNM
Outline: as §1

Substance | Inhibition of FOXP3:NFAT [1] | Cell permeability [2] | KD, ΔN FOXP3 [3] | Inhibition of Treg cell-mediated suppression of target proliferation [4] | KD, LZCC FOXP3 [5]
FOXP3 393–403: nonstructured peptide spanning a loop domain and the Wing1 region of the FKH domain of FOXP3 (KCFVRVESEKG; UniProt Q9BZS1 393-403, looked up, fragment) | partially inhibit FOXP3:NFAT | not cell permeable |  |  | 
FOXP3(229-259): native, unstapled peptide control of hFOXP3 residues 229-259 (RAQCLLQREMVQSLEQQLVLEKEKLSAMQAH; UniProt Q9BZS1 229-259, looked up, fragment) |  |  | no binding | no ability to prevent Treg cell–mediated suppression of Tcon cell proliferation | no binding
